ChEMBL document CHEMBL4346672, “Antimicrobial and KPC/AmpC inhibitory activity of functionalized benzosiloxaboroles” (Eur J Med Chem, 2019)
Calls of active or inactive are those of the source. The calls are words filed in the database; no cut-off is given here.

What was measured:
[1] = test system: Klebsiella pneumoniae; conditions: ATCC 13883
[2] = test system: Pichia kudriavzevii; assay: Antifungal activity against Candida krusei ATCC 6258 assessed as diameter of zone inhibition incubated for 24 hrs by CLSI disc diffusion method; assay type: functional
Outline: (§1)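 Yeast disc diffusion on Mueller-Hinton agar supplemented with 2% glucose and 0.5 mg/L methylene blue. Compounds in DMSO. Yeasts subcultured on Sabouraud dextrose agar before testing. Zones read after 35 °C, 24 h.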

[3] = test system: Saccharomyces cerevisiae; assay: Antifungal activity against Saccharomyces cerevisiae ATCC 9763 diameter of zone inhibition incubated for 24 hrs by CLSI disc diffusion method; assay type: functional
Outline: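 Disc-diffusion run on Mueller-Hinton II agar with 2% glucose and 0.5 mg/L methylene blue, using compounds in DMSO. Yeast was precultured on Sabouraud dextrose agar (24–48 h, 30 °C). Zones read after 24 h at 35 °C.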

[4] = test system: Proteus mirabilis; assay: Antibacterial activity against Proteus mirabilis ATCC 12453 assessed as diameter of zone inhibition measured after 18 hrs by CLSI disc diffusion method; assay type: functional
Outline: (§2)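 Disc diffusion on Mueller-Hinton II agar. Compounds dissolved in DMSO. Strains stored at -80 °C and subcultured twice on tryptic soy agar before testing. Inhibition zones read after 35 °C, 18 h.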

[5] = test system: Bacillus subtilis; assay: Antibacterial activity against Bacillus subtilis ATCC 6633 assessed as diameter of zone inhibition measured after 18 hrs by CLSI disc diffusion method; assay type: functional
Outline: as §2

[6] = test system: Pseudomonas aeruginosa; assay: Antibacterial activity against Pseudomonas aeruginosa ATCC 27853 assessed as diameter of zone inhibition measured after 18 hrs by CLSI disc diffusion method; assay type: functional, organism-based
Outline: as §2

[7] = test system: Enterococcus faecium; assay: Antibacterial activity against Enterococcus faecium ATCC 6057 assessed as diameter of zone inhibition measured after 18 hrs by CLSI disc diffusion method; assay type: functional
Outline: as §2

[8] = test system: Enterococcus faecalis; assay: Antibacterial activity against Enterococcus faecalis ATCC 29212 assessed as diameter of zone inhibition measured after 18 hrs by CLSI disc diffusion method; assay type: functional
Outline: as §2

[9] = test system: Staphylococcus epidermidis; assay: Antibacterial activity against Staphylococcus epidermidis ATCC 12228 assessed as diameter of zone inhibition measured after 18 hrs by CLSI disc diffusion method; assay type: functional
Outline: as §2

[10] = test system: Burkholderia cepacia; assay: Antibacterial activity against Burkholderia cepacia ATCC 25416 assessed as diameter of zone inhibition measured after 18 hrs by CLSI disc diffusion method; assay type: functional
Outline: as §2

[11] = test system: Staphylococcus aureus; assay: Antibacterial activity against Staphylococcus aureus ATCC 6538P assessed as diameter of zone inhibition measured after 18 hrs by CLSI disc diffusion method; assay type: functional
Outline: as §2

[12] = test system: Serratia marcescens; conditions: ATCC 13880
[13] = test system: Stenotrophomonas maltophilia; assay: Antibacterial activity against Stenotrophomonas maltophilia ATCC 13637 assessed as diameter of zone inhibition measured after 18 hrs by CLSI disc diffusion method; assay type: functional
Outline: as §2

[14] = Dissociation constant, pKa2 of compound in 0.1 M NaOH by potentiometric analysis; assay type: physicochemical
[15] = Dissociation constant, pKa1 of compound in 0.1 M NaOH by potentiometric analysis; assay type: physicochemical
[16] = test system: Candida tropicalis; assay: Antifungal activity against Candida tropicalis IBA 171 assessed as diameter of zone inhibition incubated for 24 hrs by CLSI disc diffusion method; assay type: functional
Outline: as §1

[17] = test system: Bordetella bronchiseptica; assay: Antibacterial activity against Bordetella bronchiseptica ATCC 4617 assessed as diameter of zone inhibition measured after 18 hrs by CLSI disc diffusion method; assay type: functional
Outline: as §2

[18] = test system: Candida parapsilosis; assay: Antifungal activity against Candida parapsilosis ATCC 22019 assessed as diameter of zone inhibition incubated for 24 hrs by CLSI disc diffusion method; assay type: functional
Outline: as §1

[19] = test system: Escherichia coli; assay: Antibacterial activity against Escherichia coli ATCC 25922 assessed as diameter of zone inhibition measured after 18 hrs by CLSI disc diffusion method; assay type: functional
Outline: as §2

[20] = test system: Acinetobacter baumannii; assay: Antibacterial activity against Acinetobacter baumannii ATCC 19606 assessed as diameter of zone inhibition measured after 18 hrs by CLSI disc diffusion method; assay type: functional
Outline: as §2

[21] = test system: Meyerozyma guilliermondii; assay: Antifungal activity against Candida guilliermondii IBA 155 assessed as diameter of zone inhibition incubated for 24 hrs by CLSI disc diffusion method; assay type: functional
Outline: as §1

[22] = test system: Enterobacter cloacae; assay: Antibacterial activity against Enterobacter cloacae DSM 6234 assessed as diameter of zone inhibition measured after 18 hrs by CLSI disc diffusion method; assay type: functional
Outline: as §2

[23] = test system: Candida albicans; assay: Antifungal activity against Candida albicans ATCC 90028 assessed as diameter of zone inhibition incubated for 24 hrs by CLSI disc diffusion method; assay type: functional
Outline: as §1

In the case of C[Si]1(C)OB(O)c2cc3c(c(F)c21)[Si](C)(C)OB3O, the DIZ [1] is reported as “inactive”, the “diameter of the inhibition zone (DIZ)” value [2] is reported as “inactive” and the “diameter of the inhibition zone (DIZ)” value [3] is reported as “inactive”. For the same compound, the “diameter of the inhibition zone (DIZ)” value [4] was “inactive”, the “diameter of the inhibition zone (DIZ)” value [5] was 27 mm and the “diameter of the inhibition zone (DIZ)” value [6] was “inactive”. The “diameter of the inhibition zone (DIZ)” value [7] was 16 mm, the “diameter of the inhibition zone (DIZ)” value [8] was 15 mm and the “diameter of the inhibition zone (DIZ)” value [9] was 34 mm. For the same compound, the “diameter of the inhibition zone (DIZ)” value [10] was “inactive”, the “diameter of the inhibition zone (DIZ)” value [11] was 22 mm and the DIZ [12] was “inactive”. For the same compound, the “diameter of the inhibition zone (DIZ)” value [13] was “inactive”, the pKa [14] was 8.6 and the pKa [15] was 5.9. For the same compound, the “diameter of the inhibition zone (DIZ)” value [16] was “inactive”, the “diameter of the inhibition zone (DIZ)” value [17] was “inactive” and the “diameter of the inhibition zone (DIZ)” value [18] was “inactive”. For the same compound, the “diameter of the inhibition zone (DIZ)” value [19] was “inactive”, the “diameter of the inhibition zone (DIZ)” value [20] was “inactive” and the “diameter of the inhibition zone (DIZ)” value [21] was “inactive”. The “diameter of the inhibition zone (DIZ)” value [22] was “inactive” and the “diameter of the inhibition zone (DIZ)” value [23] was 11 mm.
